Source: PubChem
Shown are actives, neighbours in structure and some others; about 29% of the full set was active somewhere.
CYP2C19 inhib – blockers of cytochrome P450 2C19 activity – biochemical, luminescence, ADME assay, primary screen. inhibition, % at 5 µM. 96,000 compounds, 21% hits. AID 778, 2007. P33261. CYP2C19 Supersomes, luciferin-H EGE luminescence, 30 min;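 active = CYP2C19 inhibition above a set limit at 5 µM in the primary screen, cut at about 50% in these data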;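 note: plate controls were negative control wells for no effect and 2.5 mM tranylcypromine positive control for full effect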
Target sequence (P33261 whole entry, looked up): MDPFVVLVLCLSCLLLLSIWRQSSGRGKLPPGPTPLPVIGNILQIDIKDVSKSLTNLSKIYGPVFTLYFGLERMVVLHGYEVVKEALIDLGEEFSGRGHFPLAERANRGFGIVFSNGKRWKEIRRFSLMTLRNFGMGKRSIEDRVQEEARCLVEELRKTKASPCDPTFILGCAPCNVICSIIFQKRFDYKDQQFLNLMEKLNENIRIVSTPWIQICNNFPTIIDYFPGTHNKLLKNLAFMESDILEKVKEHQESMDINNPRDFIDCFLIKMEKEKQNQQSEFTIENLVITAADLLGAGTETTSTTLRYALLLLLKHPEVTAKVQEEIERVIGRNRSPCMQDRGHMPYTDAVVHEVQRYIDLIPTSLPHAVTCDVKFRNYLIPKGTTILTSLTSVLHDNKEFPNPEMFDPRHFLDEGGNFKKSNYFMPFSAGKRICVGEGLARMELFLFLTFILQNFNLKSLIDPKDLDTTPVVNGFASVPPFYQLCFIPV
CYP2C9 inhib – blockers of cytochrome P450 2C9 activity – biochemical, luminescence, ADME assay, primary screen; P11712; CYP2C9 Supersomes, luciferin-H conversion; inhibition, % at 5 µM; 96,000 compounds, 20% hits;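 active = blocking of liver enzyme CYP2C9 beyond about 50% at 5 µM, limit read from the data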
Ecoli tolC – growth inhibitors of E. coli tolC mutant, primary screen, strain BW25113 ΔtolC::kan, 384-well. OD615. growth inhibition, % at 10 µM (by protocol). 65,000 compounds, 2.2% hits;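 active = growth inhibition at or above a cutoff equal to the mean over every tested compound plus 3 SD, cut at about 60% in these data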;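 note: growth measured after 20 h incubation at 37 °C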
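Test system: tolC-deleted E. coli BW25113; medium: LB with kanamycin 50 µg/mL; compound: single-point testing at 10 µM; incubation: 20 h compound exposure of bacteria at 37 °C; signal: OD at 615 nm; evaluation: growth inhibition in percent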
Ecoli WT expand – growth inhibitors of wild-type E. coli, primary screen, strain BW25113, expanded library, OD600. OD600 absorbance. growth inhibition, % at 100 µM. 98,000 compounds, 0.15% hits;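 active = growth inhibition above about 50% at one test dose, limit read from the data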;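 note: growth measured after 20 h incubation at 37 °C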
CYP2C9 act – human CYP2C9 activators, primary screen, biochemical, luminescence; recombinant CYP2C9, luciferin-H conversion; active compounds read high; factor 1 = untreated enzyme, 0 = blocked; activation factor at 5 µM; AID 1024, 2008; 96,000 compounds, 1.4% hits;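 active = activation factor of 2 or more for CYP2C9 at a 5 µM dose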;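 note: 0 = sulfaphenazole-blocked wells and 1 = vehicle-only wells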
CYP2C19 act – human CYP2C19 activators, primary screen, biochemical, luminescence; Cytochrome P450 2C19 (Homo sapiens), P33261; recombinant CYP2C19, luciferin-H EGE luminescence; active compounds read high; 0 = fully inhibited enzyme, 1 = untreated enzyme; activation factor at 5 µM; 96,000 tested, under 10 active; AID 1025, 2008;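 active = activation factor of at least 2 at 5 µM in the primary screen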;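 note: 0 = wells with 2.5 mM tranylcypromine and 1 = vehicle-only wells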
Numbers without * were called inactive.

How did CCN=c1scc(-c2ccc3c(c2)NC(=O)CO3)n1N=C1CCCC1 do in these assays?
CYP2C19 inhib: 54*; CYP2C9 inhib: 48; Ecoli tolC: 13; Ecoli WT expand: -4; CYP2C9 act: 0.5; CYP2C19 act: 0.5

What do the screens show for `CSc1ccc(S(=O)(=O)Nc2ccc(F)cc2)cc1`?
CYP2C19 inhib: 100*; CYP2C9 inhib: 92*; Ecoli tolC: 38; Ecoli WT expand: 8; CYP2C9 act: 0.1; CYP2C19 act: 0

How did O=C(CN1CCN(c2ccccc2)CC1)Nc1c(C(=O)C2CC2)oc2ccccc12 do in these assays?
Ecoli tolC: 26

How did COc1ccc(Cn2nnnc2C(c2ccccc2Cl)N2CCN(C)CC2)cc1 (stereo unspecified) do in these assays?
CYP2C19 inhib: 35; CYP2C9 inhib: 16; Ecoli tolC: -7; Ecoli WT expand: -3; CYP2C9 act: 0.8; CYP2C19 act: 0.7

What do the screens show for `CN1CCN(C(=S)Nc2ccccc2Cl)CC1`?
CYP2C19 inhib: 3; CYP2C9 inhib: 9; Ecoli WT expand: 8; CYP2C9 act: 0.9; CYP2C19 act: 1

Results for CCOC(=O)C1CCN(Cc2c(F)cccc2Cl)CC1 ?
CYP2C19 inhib: 18; CYP2C9 inhib: 17; Ecoli tolC: -13; Ecoli WT expand: 13; CYP2C9 act: 0.8; CYP2C19 act: 0.8

How did COc1ccc(Cn2c(SC)nc3ccccc32)cc1[N+](=O)[O-] do in these assays?
CYP2C19 inhib: 22; CYP2C9 inhib: 28; Ecoli WT expand: -16; CYP2C9 act: 0.7; CYP2C19 act: 0.8

What do the screens show for `COC(=O)CC1=NC(=O)CS1`?
CYP2C19 inhib: -21; CYP2C9 inhib: -14; Ecoli tolC: 17; Ecoli WT expand: -3; CYP2C9 act: 1.1; CYP2C19 act: 1.2

Results for CC(=O)c1cccc(NC(=O)Oc2ccccc2)c1 ?
CYP2C19 inhib: 14; CYP2C9 inhib: 10; Ecoli tolC: -12; Ecoli WT expand: 9; CYP2C9 act: 0.9; CYP2C19 act: 0.9

What do the screens show for `Cc1cccc2c1N(CCCOc1ccccc1)C(=O)C2=O`?
CYP2C19 inhib: 62*; CYP2C9 inhib: 43; Ecoli WT expand: 7; CYP2C9 act: 0.6; CYP2C19 act: 0.4

What do the screens show for `COc1ccc(NC(=O)CCn2nc(C)cc2C)cc1`?
CYP2C19 inhib: 68*; CYP2C9 inhib: -43; Ecoli tolC: -15; Ecoli WT expand: 3; CYP2C9 act: 1.4; CYP2C19 act: 0.3

Results for Cc1cc2nc(CCN(C(=S)NCC(C)C)C3CCCC3)[nH]c2cc1C ?
CYP2C19 inhib: 39; CYP2C9 inhib: 43; Ecoli WT expand: -3; CYP2C9 act: 0.6; CYP2C19 act: 0.6

Results for COc1ccc(NC(=O)CNS(=O)(=O)c2ccc3nc(C)sc3c2)c(OC)c1 ?
CYP2C19 inhib: 28; CYP2C9 inhib: 51*; Ecoli tolC: 1; Ecoli WT expand: 6; CYP2C9 act: 0.5; CYP2C19 act: 0.7

What do the screens show for `CSC1=C(C#N)C(c2ccc(Cl)cc2)C2=C(CC(C)(C)CC2=O)N1` (stereo unspecified)?
CYP2C19 inhib: 24; CYP2C9 inhib: 65*; Ecoli tolC: 26; CYP2C9 act: 0.3; CYP2C19 act: 0.8

What do the screens show for `Cc1oc(C(=O)O)cc1COc1cccc2cccnc12`?
CYP2C19 inhib: 0; CYP2C9 inhib: -16; Ecoli tolC: 0; Ecoli WT expand: -7; CYP2C9 act: 1.2; CYP2C19 act: 1

How did CCCOC(=O)NC(CC)COC(=O)Nc1cc(C)ccc1C (stereo unspecified) do in these assays?
CYP2C19 inhib: 70*; CYP2C9 inhib: 25; Ecoli tolC: -8; Ecoli WT expand: -1; CYP2C9 act: 0.8; CYP2C19 act: 0.3

What do the screens show for `O=C(CN1CCCN(Cc2ccc(F)cc2Cl)C1=O)NC1CCCCCC1`?
CYP2C19 inhib: 1; CYP2C9 inhib: 1; Ecoli WT expand: 6; CYP2C9 act: 1; CYP2C19 act: 1

How did Cc1n[nH]c(C)c1S(=O)(=O)N1CCCC(C(=O)N2CCc3ccccc32)C1 (stereo unspecified) do in these assays?
CYP2C19 inhib: 62*; CYP2C9 inhib: 39; Ecoli tolC: 6; Ecoli WT expand: 9; CYP2C9 act: 0.6; CYP2C19 act: 0.4

Results for CCn1nc(C)c(C(=O)Nc2cc(Oc3ccc(Cl)cc3)cc([N+](=O)[O-])c2)c1C ?
CYP2C19 inhib: 25; CYP2C9 inhib: 48; Ecoli WT expand: -9; CYP2C9 act: 0.5; CYP2C19 act: 0.8

What do the screens show for `CC(=O)c1cccc(N(CC(=O)Nc2cccnc2)S(C)(=O)=O)c1`?
CYP2C19 inhib: 11; CYP2C9 inhib: -24; Ecoli tolC: -3; Ecoli WT expand: 6; CYP2C9 act: 1.2; CYP2C19 act: 0.9

What do the screens show for `CCCCn1c(SCC(=O)N2CCCCC2)nc2cc(S(N)(=O)=O)ccc21`?
CYP2C19 inhib: 9; CYP2C9 inhib: 24; Ecoli tolC: 4; Ecoli WT expand: -7; CYP2C9 act: 0.8; CYP2C19 act: 0.9

Results for COc1cccc2cc(C(=O)C3=C(O)C(=O)N(Cc4ccco4)C3c3cccnc3)oc12 (stereo unspecified) ?
CYP2C19 inhib: -1; CYP2C9 inhib: 38; Ecoli tolC: 14; Ecoli WT expand: -5; CYP2C9 act: 0.6; CYP2C19 act: 1

What do the screens show for `COc1ccc(/C=C/C(=O)c2ccccc2)cc1COc1ccccc1F`?
CYP2C19 inhib: 41; CYP2C9 inhib: 74*; Ecoli WT expand: -15; CYP2C9 act: 0.3; CYP2C19 act: 0.6

Results for N#CC(c1cccc(Cl)c1)c1ncc(C(F)(F)F)cc1Cl (stereo unspecified) ?
CYP2C19 inhib: 89*; CYP2C9 inhib: 41; Ecoli WT expand: 12; CYP2C9 act: 0.6; CYP2C19 act: 0.1

How did CC1=C(C(=O)Nc2ccccc2)C(c2ccc(C)o2)N2C(=O)CSC2=N1 (stereo unspecified) do in these assays?
CYP2C19 inhib: 64*; CYP2C9 inhib: 46; Ecoli tolC: -9; Ecoli WT expand: 2; CYP2C9 act: 0.5; CYP2C19 act: 0.4

How did CN(C)c1nc(-c2ccccn2)nnc1-c1ccccc1 do in these assays?
CYP2C19 inhib: 51*; CYP2C9 inhib: 15; Ecoli WT expand: 36; CYP2C9 act: 0.8; CYP2C19 act: 0.5

What do the screens show for `COc1ccccc1-n1cnnc1SCC(=O)Nc1nc(C)c(Cl)cc1Cl`?
CYP2C19 inhib: 75*; CYP2C9 inhib: 21; Ecoli WT expand: -4; CYP2C9 act: 0.8; CYP2C19 act: 0.3

How did O=C(c1cccnc1)N1C2CCC1CC(O)(c1ccc(F)cc1)C2 (stereo unspecified) do in these assays?
CYP2C19 inhib: 52*; CYP2C9 inhib: 12; Ecoli tolC: -18; Ecoli WT expand: 3; CYP2C9 act: 0.9; CYP2C19 act: 0.5

What do the screens show for `N#CC1(c2ccccc2)CCCN1C(=O)c1ccc(Br)cc1` (stereo unspecified)?
CYP2C19 inhib: 64*; CYP2C9 inhib: 60*; Ecoli WT expand: 0; CYP2C9 act: 0.4; CYP2C19 act: 0.4

How did O=c1oc(-c2cccnc2)nc2ccccc12 do in these assays?
CYP2C19 inhib: 5; CYP2C9 inhib: -2; Ecoli tolC: -26; Ecoli WT expand: 1; CYP2C9 act: 1; CYP2C19 act: 0.9
